Published values of several laboratories.
Each line is one published result; the experiments were not run side by side.
Target: Serine/threonine-protein kinase PknB (pknB, Mycobacterium tuberculosis, UniProt P9WI81)

SMILES	assay	setting	remaining binding [%]
Cc1c(NC(=O)c2cc(C(N)=O)nc3cc(F)ccc23)c(C(F)(F)F)nn1Cc1ccc(C#N)cc1	cell-free assay, competition with immobilised ligand	1 µM	78
Nc1ncc2c(n1)-c1c([nH]c3ccc(C#CC4CC4)cc13)CCCC2	binding, competition with immobilised ligand	1 µM	90
CN(C)c1ncc(F)c(-c2cnn3ncccc23)n1	binding	1 µM	87
O=C(Nc1cccnn1)N1CCC(=Cc2cccc(Oc3ccc(C(F)(F)F)cn3)c2)CC1	cell-free assay, competition with immobilised ligand	1 µM	95
COc1cnc(Nc2cccc(S(N)(=O)=O)c2)nc1N1CCN(c2ccccc2)CC1	binding, competition with immobilised ligand	1 µM	99
CN(C)CC#Cc1ccc(OCCCc2sc(N3CCc4cccc(C(=O)Nc5nc6ccccc6s5)c4C3)nc2C(=O)O)c(F)c1	cell-free assay, competition with immobilised ligand	1 µM	100
c1cnn2ncc(-c3ccnc(N4CCC45COC5)n3)c2c1	binding	1 µM	79
O=C(Nc1c[nH]nc1C(=O)NC1CCNCC1)c1cc(F)cc(F)c1	binding, competition with immobilised ligand	1 µM	100
C[C@@H](c1ccc(-n2cnc3c(N)ncnc32)cc1)N1CCc2nn(C)c(Cc3ccccc3)c2C1=O	binding, competition with immobilised ligand	0.1 µM	96
CN(c1nccc(-c2cnn3ncccc23)n1)C1CC1	binding	1 µM	100
Cc1nn(C)cc1-c1nc2c(N3CCN(Cc4ccc(Cl)cc4)CC3)c(Cl)cnc2[nH]1	binding, competition with immobilised ligand	1 µM	56
N[C@@H]1CCN(c2nccc(-c3cnn4ncccc34)n2)C1	binding	1 µM	100
FC(F)(F)Oc1cccc(-c2cnc3ccc(-c4ccncc4)nn23)c1	cell-free assay, competition with immobilised ligand	5 µM	31
F[C@@H]1CCN(c2nccc(-c3cnn4ncccc34)n2)C1	binding	1 µM	100
O=C(NCCCC1CCCCC1)c1ccc(CNC(=O)c2cnn(-c3ccccc3)c2C(F)(F)F)cc1	cell-free assay, competition with immobilised ligand	0.1 µM	100
